These results are taken from ChEMBL document CHEMBL1629432, “The identification of novel orally active mGluR5 antagonist GSK2210875” (Bioorg Med Chem Lett, 2010).

A word on the solubility: it is the concentration that dissolves in the medium under given conditions. Broadly, the Cmax is the maximum level reached in the sampled fluid or tissue. By IC50 is commonly meant the concentration that gives 50% inhibition. As a reminder, the bioavailability is the share of a dose that reaches the circulation, judged against a reference dose that is usually intravenous. Low values mean little systemic uptake, high ones much systemic uptake. The logD is lipophilicity at a set pH, counting ionised and neutral species. As a reminder, the fraction unbound is the share of the substance not bound to proteins or other matrix. A higher fraction unbound goes with weak binding.

Molecules are shown by their SMILES. ≈ marks a conversion by molar mass, not a printed value.

Data set [1] can be described thus: Solubility of the compound. In kind it is physicochemical.
Data set [2] in a line: Cmax in rat at 1.0 mg/kg, po. In kind it is ADME, organism-based. On the set-up: dose 1 mg/kg, route oral. To be noted: in vivo. The gist of the method:
(§1)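 Rat pharmacokinetics after a 1.0 mg/kg oral dose and a 0.5 mg/kg intravenous dose. Blood clearance, oral blood Cmax, brain:blood AUC ratio and oral bioavailability determined.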

The target of data set [3] is Metabotropic glutamate receptor 1 (Homo sapiens) (UniProt Q13255). The data set can be described thus: Antagonist activity at mGluR1.
The nature of data set [4]: Cmax in rat brain at 1.0 mg/kg, po. In kind it is ADME, organism-based. The arrangement: dose 1 mg/kg, route oral.
A further data set concerns Brain. The experiment in a line: fCmax in rat brain at 1.0 mg/kg, po. Type of data set: ADME, organism-based. The arrangement: dose 1 mg/kg, route oral. To be noted: in vivo.
Data set [5] is described as follows: Oral bioavailability in rat at 1.0 mg/kg. Type of data set: ADME, organism-based. To be noted: in vivo. The gist of the method:
as §1

The nature of data set [6]: Ratio of AUC in rat brain to plasma at 1.0 mg/kg, po and 0.5 mg/kg, iv. In kind it is ADME, organism-based. To be noted: read-out: Ratio AUC. In outline:
as §1

Data set [7] addresses T1, Metabotropic glutamate receptor 5 (Homo sapiens, UniProt P41594). The data set can be described thus: Antagonist activity at human mGluR5 expressed in CHO cells assessed as glutamate induced calcium mobilization.
Data set [8] deals with Metabotropic glutamate receptor 5 (Mus musculus, UniProt Q3UVX5). The data set can be described thus: Antagonist activity at mGluR5 in mouse astrocytes assessed as inhibition of L-quisqualate induced calcium release by FLIPR assay. In kind it is functional, cell-based. In outline:
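Primary cortical astrocytes from CD1 mouse pups aged 1–3 days. Cultures re-plated after 5 days to remove neurons and grown at 37 °C to confluence (10–14 d), then plated for 2 days. Cells pre-incubated with antagonist concentration-response curves and challenged with the day's EC80 of L-quisqualate. Intracellular calcium monitored on FLIPR to give fpKi.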

Data set [9] in a line: Clearance in rat at 1.0 mg/kg, po and 0.5 mg/kg, iv. In kind it is ADME, organism-based. To be noted: in vivo. The gist of the method: as §1
The target in data set [10] is T1, Metabotropic glutamate receptor 5. The data set can be described thus: Antagonist activity at human mGluR5 expressed in CHO cells assessed as […] calcium mobilization. In kind it is functional, cell-based. In outline:
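CHO cells stably expressing apo-aequorin, with human mGluR5 expression induced by doxycycline. Calcium mobilisation read by aequorin luminescence. Eleven-point concentration-response curves run in the presence of an EC80 of glutamate. pIC50 is the average of at least two curves.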

Data set [11] can be described thus: Lipophilicity, log D of the compound at pH 7.4. Type of data set: physicochemical. The conditions noted are these: buffer.
The nature of data set [12]: Fraction unbound in rat brain. Type of data set: ADME, tissue-based.

T1 sequence (P41594 whole entry): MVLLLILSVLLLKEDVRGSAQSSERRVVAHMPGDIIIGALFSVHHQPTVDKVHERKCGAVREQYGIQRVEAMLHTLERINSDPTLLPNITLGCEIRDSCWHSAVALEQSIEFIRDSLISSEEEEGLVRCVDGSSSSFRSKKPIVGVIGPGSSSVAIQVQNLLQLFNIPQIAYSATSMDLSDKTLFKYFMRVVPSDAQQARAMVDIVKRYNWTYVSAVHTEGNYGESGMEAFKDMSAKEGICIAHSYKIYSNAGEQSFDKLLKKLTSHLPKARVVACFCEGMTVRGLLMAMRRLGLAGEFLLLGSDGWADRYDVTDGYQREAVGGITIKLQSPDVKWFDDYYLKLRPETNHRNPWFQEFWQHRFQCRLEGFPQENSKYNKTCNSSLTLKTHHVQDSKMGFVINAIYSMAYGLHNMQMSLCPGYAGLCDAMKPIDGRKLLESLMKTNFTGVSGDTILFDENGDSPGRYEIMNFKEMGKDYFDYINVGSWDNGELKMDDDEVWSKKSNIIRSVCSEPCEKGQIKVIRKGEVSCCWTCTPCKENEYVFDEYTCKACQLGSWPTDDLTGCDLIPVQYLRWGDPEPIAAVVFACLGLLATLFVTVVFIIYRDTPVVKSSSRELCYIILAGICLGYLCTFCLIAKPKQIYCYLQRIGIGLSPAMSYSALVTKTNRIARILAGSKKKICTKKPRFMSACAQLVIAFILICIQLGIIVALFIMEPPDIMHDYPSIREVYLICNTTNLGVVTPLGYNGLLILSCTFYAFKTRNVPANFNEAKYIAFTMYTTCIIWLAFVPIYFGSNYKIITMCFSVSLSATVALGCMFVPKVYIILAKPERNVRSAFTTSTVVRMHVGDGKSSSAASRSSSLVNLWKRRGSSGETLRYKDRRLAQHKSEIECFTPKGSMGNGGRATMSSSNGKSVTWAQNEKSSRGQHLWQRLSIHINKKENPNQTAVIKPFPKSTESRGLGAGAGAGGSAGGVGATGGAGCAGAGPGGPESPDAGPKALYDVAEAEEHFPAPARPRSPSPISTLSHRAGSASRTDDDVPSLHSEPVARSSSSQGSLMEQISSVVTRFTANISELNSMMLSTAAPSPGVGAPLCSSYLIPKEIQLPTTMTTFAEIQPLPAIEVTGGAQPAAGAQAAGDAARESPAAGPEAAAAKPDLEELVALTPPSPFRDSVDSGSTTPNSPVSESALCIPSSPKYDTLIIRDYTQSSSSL
Metabotropic glutamate receptor 5 (Mus musculus, UniProt Q3UVX5), sequence (Q3UVX5 whole entry): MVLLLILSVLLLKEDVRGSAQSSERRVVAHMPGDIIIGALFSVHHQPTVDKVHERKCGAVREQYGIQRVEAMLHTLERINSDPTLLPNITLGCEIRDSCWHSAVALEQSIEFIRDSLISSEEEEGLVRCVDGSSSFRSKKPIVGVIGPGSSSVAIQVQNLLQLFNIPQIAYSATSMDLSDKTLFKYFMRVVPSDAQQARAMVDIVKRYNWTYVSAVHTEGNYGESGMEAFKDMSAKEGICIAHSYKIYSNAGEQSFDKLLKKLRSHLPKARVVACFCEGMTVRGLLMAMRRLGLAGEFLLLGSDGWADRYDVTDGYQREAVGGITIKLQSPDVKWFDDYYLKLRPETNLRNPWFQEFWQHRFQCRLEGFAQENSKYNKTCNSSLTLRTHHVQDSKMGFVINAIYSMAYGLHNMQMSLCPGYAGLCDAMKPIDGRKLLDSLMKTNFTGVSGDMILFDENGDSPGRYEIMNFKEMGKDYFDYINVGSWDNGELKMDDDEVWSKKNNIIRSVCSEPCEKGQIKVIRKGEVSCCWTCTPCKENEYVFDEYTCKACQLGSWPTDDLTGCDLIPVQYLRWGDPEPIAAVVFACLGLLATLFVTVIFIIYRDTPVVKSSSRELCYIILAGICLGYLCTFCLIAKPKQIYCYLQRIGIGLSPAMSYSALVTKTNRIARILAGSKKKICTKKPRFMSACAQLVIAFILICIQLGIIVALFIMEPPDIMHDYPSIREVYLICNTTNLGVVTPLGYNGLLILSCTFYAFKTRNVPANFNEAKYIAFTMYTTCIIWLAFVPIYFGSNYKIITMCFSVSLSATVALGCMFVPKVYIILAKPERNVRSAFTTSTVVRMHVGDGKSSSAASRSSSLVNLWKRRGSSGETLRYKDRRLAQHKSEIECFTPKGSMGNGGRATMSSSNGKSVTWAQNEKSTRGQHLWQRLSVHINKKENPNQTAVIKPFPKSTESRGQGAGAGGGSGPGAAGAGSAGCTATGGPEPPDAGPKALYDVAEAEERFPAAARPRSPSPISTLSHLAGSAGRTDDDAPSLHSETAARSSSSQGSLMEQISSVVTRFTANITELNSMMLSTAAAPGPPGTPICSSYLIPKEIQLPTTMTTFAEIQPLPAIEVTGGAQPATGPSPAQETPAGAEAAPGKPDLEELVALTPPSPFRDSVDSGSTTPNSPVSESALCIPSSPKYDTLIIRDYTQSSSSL
Metabotropic glutamate receptor 1 (Homo sapiens), sequence (Q13255 whole entry, looked up): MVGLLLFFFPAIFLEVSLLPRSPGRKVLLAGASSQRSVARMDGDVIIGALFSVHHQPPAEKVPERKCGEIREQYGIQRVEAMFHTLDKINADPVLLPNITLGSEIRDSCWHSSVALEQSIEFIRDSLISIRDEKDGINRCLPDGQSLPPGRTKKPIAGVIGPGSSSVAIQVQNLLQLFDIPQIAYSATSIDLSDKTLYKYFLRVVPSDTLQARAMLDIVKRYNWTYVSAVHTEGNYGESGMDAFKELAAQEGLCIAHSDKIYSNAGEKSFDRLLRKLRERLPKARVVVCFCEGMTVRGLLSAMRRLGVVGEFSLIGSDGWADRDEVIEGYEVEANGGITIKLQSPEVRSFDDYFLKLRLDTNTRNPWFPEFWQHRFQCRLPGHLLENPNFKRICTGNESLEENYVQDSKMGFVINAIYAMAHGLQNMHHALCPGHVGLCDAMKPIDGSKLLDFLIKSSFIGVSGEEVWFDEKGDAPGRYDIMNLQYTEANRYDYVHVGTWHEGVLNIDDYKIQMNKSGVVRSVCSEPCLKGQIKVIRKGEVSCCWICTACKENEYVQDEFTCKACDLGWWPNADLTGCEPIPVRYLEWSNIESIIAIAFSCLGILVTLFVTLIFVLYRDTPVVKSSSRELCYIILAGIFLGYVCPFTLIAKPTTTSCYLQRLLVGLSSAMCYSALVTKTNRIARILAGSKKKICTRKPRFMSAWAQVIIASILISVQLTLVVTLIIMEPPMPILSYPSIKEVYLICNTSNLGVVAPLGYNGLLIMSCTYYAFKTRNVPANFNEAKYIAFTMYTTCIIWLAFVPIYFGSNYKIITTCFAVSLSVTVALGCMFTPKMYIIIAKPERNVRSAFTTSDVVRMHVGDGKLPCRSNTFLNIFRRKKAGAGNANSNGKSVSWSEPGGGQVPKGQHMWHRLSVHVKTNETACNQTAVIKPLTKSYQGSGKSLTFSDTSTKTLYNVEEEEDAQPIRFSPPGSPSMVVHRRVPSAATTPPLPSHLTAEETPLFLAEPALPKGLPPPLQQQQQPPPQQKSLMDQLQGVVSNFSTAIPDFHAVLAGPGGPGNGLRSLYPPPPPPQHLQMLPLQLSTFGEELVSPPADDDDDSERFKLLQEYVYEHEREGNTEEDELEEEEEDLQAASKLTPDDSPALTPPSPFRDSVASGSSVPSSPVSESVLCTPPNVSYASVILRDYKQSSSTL

In data set [1], `Cc1c([C@@H](C)OC(=O)Nc2ccccc2)sc2ncnn12` gave a solubility of 166 µg/mL (≈ 549 µM). Besides, the peak concentration (Cmax) in data set [2] was 63 ng/mL; in data set [4] it was 250 nM. Besides, the 50% inhibitory concentration (IC50) was 31.6 µM in [3], 0.0398 µM in data set [7] and 0.0316 µM in data set [8]. In the data set with Brain, this compound gave a fCmax of 30 nM. In data set [5], this compound gave a bioavailability of 28%. Further, in [6], the Kp amounted to 2. In addition, in [9], the clearance is 48 mL/min/kg.
Regarding `Cc1c(C(C)OC(=O)NC2CCCCC2)sc2ncnn12` (stereo not given), the 50% inhibitory concentration (IC50) in data set [10] is 3.16 µM.
Same read-out and setting: next, `Cc1c(C(C)OC(=O)Nc2ccccc2Cl)sc2ncnn12` (stereo not given): 0.501 µM.
With `Cc1c(C(C)OC(=O)Nc2cccc(Cl)c2)sc2ncnn12` (stereo not given), the IC50 in data set [10] was 0.0398 µM. The compound further showed a logD in data set [11] of 2.9. The compound further showed a free fraction (fraction unbound) in data set [12] of 0.009.
As to `Cc1c(C(C)OC(=O)Nc2ccc(Cl)cc2)sc2ncnn12` (stereo not given), in data set [10], the IC50 was 2.51 µM.
Regarding `Cc1c(C(C)OC(=O)Nc2cccc(F)c2)sc2ncnn12` (stereo not given), the IC50 in [10] is 0.0501 µM. The compound also showed a logD in data set [11] of 2.6. The same compound showed a fraction unbound in data set [12] of 0.017.
For `Cc1c(C(C)OC(=O)Nc2ccccc2)sc2nc(Cl)nn12` (stereo not given), in [10], the IC50 is 0.01 µM.
Same read-out and setting: next, `Cc1c(C(C)OC(=O)Nc2ccccc2)sc2nc(C3CC3)nn12` (stereo not given): 0.0126 µM.
`Cc1c(C(C)OC(=O)Nc2ccccc2)sc2nc(-c3cccs3)nn12` (stereo not given): in data set [10], the IC50 is 0.00794 µM. Further, in data set [11], the logD was determined as 3.7. In [12], this compound registered an unbound share (fraction unbound) of less than 0.001.
As for `Cc1c(C(C)OC(=O)Nc2ccccc2)sc2nc(-c3ccc(F)cc3)nn12` (stereo not given), the 50% inhibitory concentration (IC50) in data set [10] is 0.01 µM.
Same read-out and setting: next, `Cc1c(C(C)OC(=O)Nc2ccccc2)sc2nc(C(F)(F)F)nn12` (stereo not given): 0.0398 µM.
In the case of `CC(OC(=O)Nc1ccccc1)c1cn2ncnc2s1` (stereo not given), the IC50 in data set [7] was 10 µM.
For the compound `Cc1c(COC(=O)Nc2ccccc2)sc2ncnn12`, in [7], the IC50 is greater than 31.6 µM.
As to `O=C(Nc1ccccc1)OCc1cn2ncnc2s1`, the IC50 in data set [7] was greater than 31.6 µM.
On to `Cc1c(C(C)OC(=O)N(C)c2ccccc2)sc2ncnn12` (stereo not given), for which, in [7], the IC50 was greater than 31.6 µM.
Regarding `Cc1c([C@H](C)OC(=O)Nc2ccccc2)sc2ncnn12`, in data set [7], the half-inhibitory concentration (IC50) is greater than 10 µM.
Compound `Cc1c(C(C)OC(=O)Nc2ccccc2)sc2nccn12` (stereo not given) registered a logD in data set [11] of 2.4. For the same compound, the half-inhibitory concentration (IC50) in data set [7] was 0.0126 µM. Also, the free fraction (fraction unbound) in data set [12] was found to be 0.003.
Take `Cc1c(C(C)OC(=O)Nc2ccccc2)sc2nncn12` (stereo not given): the IC50 in data set [7] was 0.126 µM.
The compound `Cc1c(C(C)OC(=O)Nc2cccnc2)sc2ncnn12` (stereo not given) returned a log distribution coefficient (logD) in data set [11] of 1. The half-maximal inhibitory concentration (IC50) in data set [7] is 0.316 µM. The free fraction (fraction unbound) in data set [12] was determined as 0.28.
For `Cc1c(C(C)OC(=O)Nc2cccc(F)c2)sc2nncn12` (stereo not given), in that order: 2, 0.0631 µM and 0.068.
Compound `Cc1c([C@@H](C)OC(=O)Nc2cccc(F)c2)sc2nncn12` had a solubility in [1] of 31 µg/mL (≈ 96.8 µM). The Cmax in [2] amounted to 210 ng/mL. Moreover, the IC50 was greater than 50.1 µM in data set [3], 0.0398 µM in data set [7] and 0.0316 µM in [8]. In addition, the bioavailability in data set [5] came out at 100%. Also, the Kp in [6] was 0.2. In data set [9], the clearance came out at 33 mL/min/kg.
On to `Cc1c(C(C)OC(=O)Nc2ccccc2)sc2ncnn12` (stereo not given), for which the IC50 in data set [7] is greater than 31.6 µM.
